# V1aR counter: agonists of human V1a receptor, primary screen, counter-screen for OXTR agonist project, fluorescence, CHO-V1R cells | activation, % at 3 µM | Vasopressin V1a receptor (Homo sapiens), P37288 | Fluo-8 calcium fluorescence, agonist mode; 0% DMSO, 100% 3 nM vasopressin | AID 2797, 2010 | 320,000 tested, 0.25% active;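 active = activation above the mean activation of all tested compounds plus 3 SD, per screening run, cut at about 20% in these data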;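 also: signal is peak over basal fluorescence ratio across a 100 second FLIPR read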
# OXTR ag: human OXTR agonists, primary screen, fluorescence, CHO-OTR cells, Fluo-8 calcium. Oxytocin receptor (Homo sapiens), P30559. Fluo-8 calcium fluorescence; normalized: DMSO 0%, oxytocin 100%. activation, % at 3 µM. 320,000 tested, 0.32% active. AID 2435, 2010;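 active = activation above the mean of all tested compounds plus 3 SD, cutoff set per screening run, cut at about 20% in these data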;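 also: peak over basal fluorescence ratio from a 100 s FLIPR kinetic read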
# Target sequence (P30559 whole entry, looked up): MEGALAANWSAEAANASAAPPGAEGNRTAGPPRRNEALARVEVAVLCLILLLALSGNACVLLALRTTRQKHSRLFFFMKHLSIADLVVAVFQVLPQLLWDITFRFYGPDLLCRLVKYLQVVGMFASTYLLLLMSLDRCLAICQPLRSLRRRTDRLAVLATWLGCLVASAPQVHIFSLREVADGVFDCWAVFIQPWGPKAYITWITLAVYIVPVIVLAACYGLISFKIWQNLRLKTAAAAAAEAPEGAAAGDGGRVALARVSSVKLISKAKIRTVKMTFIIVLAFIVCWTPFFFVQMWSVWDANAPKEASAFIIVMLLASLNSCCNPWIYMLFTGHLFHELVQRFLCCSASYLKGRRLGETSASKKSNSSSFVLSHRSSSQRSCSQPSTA
# OXTR potentiator: human OXTR potentiators, primary screen, fluorescence, CHO-OTR cells, Fluo-8 calcium. Oxytocin receptor (Homo sapiens), P30559. Fluo-8 calcium fluorescence, potentiator mode; 0% = oxytocin EC15, 100% = EC100. activation, % at 3 µM. 320,000 tested, 0.061% active. AID 2445, 2010;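 active = activation above that plate's cutoff, the mean activation of tested compounds plus 3 SD, cut at about 6.6% in these data, passing the limit was not always enough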;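 also: 100% uses oxytocin at 75 nM as the full agonist control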
#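 Assay system: CHO-OTR cells, human receptor / Also added: oxytocin at about EC15, sub-maximal agonist stimulus / Dosing: single dose, 3.0 µM nominal final compound concentration / Incubation: 6 min pre-incubation, 100 s read / Technique: Fluo-8 calcium dye fluorescence / Read-out: % activation vs EC15 and EC100 oxytocin / Benchmarks: EC15 oxytocin low, 75 nM oxytocin high / Replicates: singlicate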
# OX1R antag-1: OX1R (HCRTR1) antagonists, primary screen, fluorescence, CHO/OX1R cells, Fluo-8 calcium, orexin A; inhibition, % at 5 µM; Fluo-8 calcium fluorescence; Orexin/Hypocretin receptor type 1 (Homo sapiens), O43613; 330,000 tested, 0.43% active; AID 434989, 2010;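 active = inhibition above its plate's threshold, mean inhibition of all tested compounds on the plate plus 3 SD, cut at about 37% in these data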;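 also: 0% = orexin A challenge wells and 100% = SB-334867-A antagonist wells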
# CHO parental Ca: ATP-evoked calcium signal inhibitors, parental CHO, primary screen, counter-screen for OX1R antagonist project, cell-based, fluorescence, Fluo-8 calcium dye; inhibition, % at 5.6 µM; 330,000 tested, 0.63% active; parental CHO-K1, ATP-induced calcium, Fluo-8 fluorescence; AID 463079, 2010;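 active = inhibition above that plate's mean sample inhibition plus 3 SD, cut at about 26% in these data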;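 also: 0% = ATP-challenged DMSO wells and 100% = DMSO wells without ATP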
#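 Material: parental CHO cells / Compound: single nominal dose of 5.6 µM per compound / Signal: Fluo-8 fluorescence / Replicates: singlicate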
# OX1R antag-2: antagonists of human orexin 1 receptor (OX1R). Orexin/Hypocretin receptor type 1 (Homo sapiens), O43613. OX1R-expressing cells, FRET antagonist read-out. inhibition, % at 6.6 µM. 330,000 tested, 1.8% active. AID 485270, 2010; in the data active = inhibition mostly above about 38%, no sharp cut-off; inactive = mostly below about 40%;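 also: 0% = agonist challenge alone and 100% = reference antagonist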
# * = called active by the depositor. Sampled rows, rich in hits. Any-hit rate of the full collection: about 2.6%.
SMILES,V1aR counter,OXTR ag,OXTR potentiator,OX1R antag-1,CHO parental Ca,OX1R antag-2
COc1ccc([N+](=O)[O-])cc1NS(=O)(=O)c1ccc(Cl)c(C(=O)Nc2sc3c(c2C#N)CCCCC3)c1,1.2,1.4,-3.2,-14.2,-7.0,3.8
Cc1[nH]c2ccc(C(=O)OCCN(C)C)cc2c1C,1.5,1.8,-0.7,-4.4,-8.4,15.0
CC(C(=O)Nc1cccc(Br)c1)c1ccc([N+](=O)[O-])cc1 (centres undefined),8.9,4.9,-10.8,-16.2,-3.1,16.2
CCc1ccc2[nH]c3nc(N/N=C/c4ccc(O)cc4O)nnc3c2c1,-0.9,-1.1,-9.1,-2.1,-12.8,73.8*
Cc1occc1-c1nnc(-c2cc([N+](=O)[O-])cc([N+](=O)[O-])c2)o1,-0.3,-2.2,-7.5,-20.2,-15.8,59.1*
Cc1[nH][nH]c(=O)c1C(c1ccc(-c2cccc(C(=O)O)c2)o1)c1c(C)[nH][nH]c1=O,-0.4,0.8,0.9,-7.6,-4.3,40.5
O=C(CC1C[C@H](C(=O)N2CCOCC2)[C@@]2(CCC3CCCC3)c3[nH]c4ccccc4c3CCN2C1=O)NCc1ccco1 (some centres undefined),0.2,-2.1,-1.7,-25.2,-9.2,0.9
COc1ccc(CNC(=O)CCS(=O)(=O)c2cccc3nonc23)cc1,0.6,0.0,-3.4,-1.6,-5.3,35.8
O=[N+]([O-])c1cc2c(cc1/C=N\NS(=O)(=O)c1ccccc1)OCO2,1.6,1.8,-3.1,13.2,-1.6,54.6
Cc1cc(C)cc(Nc2ccc([N+](=O)[O-])nc2[N+](=O)[O-])c1,-1.1,0.1,-0.8,-18.0,-10.7,60.6*
N#Cc1ccccc1NC(=O)COC(=O)c1ccc2c(c1)OCO2,3.4,0.1,2.5,-14.7,-1.7,1.3
COc1cc(OC)cc(N(C(=O)c2snc(C(N)=O)c2N)C(C(=O)NCC2CCCO2)c2ccc(C)o2)c1 (centres undefined),-1.4,-0.9,0.8,-22.2,-23.2,42.8
Fc1ccc(-n2nnnc2-c2cnc(-c3cccs3)nc2C(F)(F)F)cc1,1.1,-1.3,-18.7,38.5,50.8*,83.0*
Cc1ccc(S(=O)(=O)NCCNc2ccc(Br)c(C)c2)cc1,6.3,5.0,-10.3,25.1,37.4*,12.9
Cc1ccc(C)c(NC(=O)c2cc(C)nc3ccccc23)c1,0.1,0.2,-1.5,-15.9,67.4*,17.2
COc1ccccc1N(CC(=O)NCCSCc1ccc(C)cc1)S(=O)(=O)c1ccccc1,7.2,2.6,-15.9,11.1,4.2,59.5*
COc1ccc2c(c1)Cc1sc(NC(=O)c3cccs3)nc1-2,-1.1,-1.8,-4.6,-5.4,-20.6,67.9*
O=C1c2ccccc2C(=O)N1Nc1ccc([N+](=O)[O-])cc1[N+](=O)[O-],-0.3,0.3,-6.4,-21.3,-7.0,68.0*
CC(C)(C)c1ccc(C(=O)NCC(=O)N/N=C/c2ccccc2OCC(=O)O)cc1,0.2,-0.9,-5.9,-14.0,-11.7,10.9
N#CC1(NC(=O)CN2C(=O)NC(c3ccccc3)(c3ccccc3)C2=O)CCCC1,0.7,1.2,5.3,10.6,-5.1,-0.5
CCN(CC)CCn1nc2c3c(cccc3c1=O)-c1ccccc1-2,-0.2,-0.8,3.1,-4.8,-3.0,21.8
Cc1noc(NS(=O)(=O)c2ccc(NC(=O)NC(C)(C(F)(F)F)C(F)(F)F)cc2)c1C,0.0,0.0,-13.1,17.9,-3.0,-8.3
CCOC(=O)c1csc(NC(=O)Nc2cccc(Cl)c2)n1,3.7,2.2,-4.5,-12.7,-4.7,8.5
CCN(CC)c1ccc(/C=C/c2cccc[n+]2C)c(OC)c1,11.4,14.9,-5.6,25.1,36.3*,65.4
COc1cc(C(=S)N2CCOCC2)ccc1OC(=O)c1ccccc1[N+](=O)[O-],5.8,3.0,-8.1,8.8,-8.9,61.1*
SMILES,V1aR counter,OXTR ag,OXTR potentiator,OX1R antag-1,CHO parental Ca,OX1R antag-2
O=C(CN1CCCCCC1)Nc1cc([N+](=O)[O-])ccc1Cl,0.1,-0.4,-10.4,5.1,3.9,62.5*
O=C(Nc1ccc(Cl)cn1)C1CCCN1S(=O)(=O)c1ccc(Cl)cc1 (centres undefined),-0.4,-2.6,1.4,36.6,-30.9,64.1*
CCn1c(SCC(=O)Nc2ccc(C)cc2)nc(O)cc1=O,0.2,0.3,-10.4,15.9,5.2,6.2
O=C(COC(=O)c1n[nH]c2ccccc12)NCCc1ccccc1,4.2,3.5,-9.9,15.0,-18.1,6.7
O=C(Nc1nc2c(F)cc(F)cc2s1)C1CC1,-0.1,-1.5,-7.2,-8.6,0.9,2.1
Cn1ccnc1C(O)c1ccccc1 (centres undefined),-0.4,0.2,-2.0,-3.2,2.3,13.5
Cc1ccc(S(=O)(=O)N2CCC(C(=O)Nc3nnc(C)s3)CC2)cc1,0.2,-0.1,-3.7,-6.1,5.3,15.7
CN(CCCC(=O)NCCc1ccccc1)S(=O)(=O)c1ccc([N+](=O)[O-])cc1,1.4,-0.2,-13.8,-7.0,-12.2,46.0*
Cc1ccc2nc(C(C)O)[nH]c2c1 (centres undefined),1.7,-0.6,-13.7,0.9,45.0*,11.2
COc1ccc(/C=C2\Oc3cc(OCC(=O)N4CCC[C@H]4C(=O)O)ccc3C2=O)cc1OC,0.4,0.1,-1.9,-4.5,-11.0,51.5*
COc1ccccc1NC(=O)Nc1nc(CC(=O)NCc2ccc(F)cc2)cs1,4.1,2.1,-9.7,-24.7,-7.7,24.8
O=C(NC1CC1)c1ccc2c(c1)N(Cc1ccc(Cl)cc1)CCS2,-0.5,-1.4,-3.6,-21.5,-34.9,45.7*
CCc1cccc(NC(=O)CCNS(=O)(=O)c2ccc3c(c2)oc(=O)n3C)c1,0.5,0.3,-2.8,-17.0,-16.1,8.8
C=CCNC(=O)c1cc2c(=O)n3cc(C)ccc3nc2nc1NCC1CCCO1 (centres undefined),-0.9,-0.1,-4.3,-8.6,6.9,47.0*
COc1cccc(C(=O)Nc2ccc(-c3nc4ccccc4o3)c(O)c2)c1,2.7,1.8,-3.6,11.4,-7.7,9.6
O=C(COc1ncnc2scc(-c3ccccc3)c12)NC1CCCc2ccccc21 (centres undefined),3.4,-0.4,-6.0,8.4,-8.5,72.7*
COc1ccc(C(=O)Nc2ccc(N3CCCCCC3)cc2)cc1S(=O)(=O)N1CCOCC1,6.5,6.3,-11.2,-1.7,-2.0,13.9
CCN(Cc1nc2cc(Cl)ccc2c(=O)[nH]1)C(=O)c1nn(C)c(=O)c2ccccc12,0.1,-1.4,-9.4,-15.2,-11.6,38.5*
COc1cc2c(cc1OC)CN(c1ccc3ccccc3n1)CC2,0.7,-0.3,-3.3,-10.3,-15.2,73.5*
CCOC(=O)N1CCN(c2ncnc3c2[nH]c2ccc(F)cc23)CC1,8.3,14.5,-20.8,52.4*,47.0*,67.7
